Measured values from PubChem BioAssay.
Calls of active or inactive are those of the source.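 The calls were made as follows, unless noted: active = inhibition at or above 50% at 10 µM; inactive = inhibition below 50%.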

Experiments:
[1] = inhibitors of TNFa-induced NFkB p65 translocation, primary screen, imaging, HUVEC, MLSMR starter and 10KST1 sets (AID 438;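 active = inhibition above 20% together with a positive visual image hit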;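 also: compound added about 3h40 before a 20 min TNFalpha stimulation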;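 as to inhibition: signal is the nuclear over cytoplasmic p65 intensity ratio per well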); settings: HUVEC TNFa-induced p65 nuclear translocation; cell count: measured here: nuclei count (cytotoxicity indicator), at 2.08 µM; inhibition: at 2 µM, stronger effect = higher value, 0% TNFa-plus-vehicle, 100% no-TNFa wells
[2] = reduction of polyQ htt aggregates in cells – imaging, exon1htt(103Q)mCFP cells, high-content imaging, primary screen (AID 483;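 active = visual image review flags a hit and inhibition of aggregation exceeds 20%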;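 also: compound exposure lasted 3 days before fixation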;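 as to nuclei count: percent of the per-plate median nuclei count of sample wells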); settings: exon1htt(103Q)mCFP cell line, aggregate imaging, at 2 µM; inhibition of aggregation: stronger effect = higher value; nuclei count: measured here: cell count, toxicity
[3] = endothelial E-selectin expression blockers – imaging, HUVEC, immunofluorescence, MLSMR starter and 10KST1 sets, primary screen (AID 487;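 active = visually confirmed hit in the image check and inhibition above 20%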;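 as to inhibition: signal is fraction of cell area covered by stained E-selectin grains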;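 as to nuclei count: 100% = median nuclei count of all wells on the same plate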); settings: HUVEC TNFalpha-induced E-selectin immunofluorescence imaging, at 2 µM; inhibition: stronger effect = higher value; nuclei count: measured here: cell number, toxicity
[4] = target: Voltage-gated potassium channel subunit beta-2 (Rattus norvegicus) (UniProt P62483); test: inhibitors of rat Kvbeta2 reductase activity – biochemical, NADPH fluorescence, primary screen (AID 622;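 active = fluorescence slope higher than the sample average by over 3 SD, cut at about -0.22 in these data, passing the limit was not always enough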;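 also: slope of raw intensity against log time taken from 70 to 1610 s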); settings: recombinant KvBeta, 4-cyanobenzaldehyde reduction, at 10 µM, stronger effect = higher value
Chain of Voltage-gated potassium channel subunit beta-2 (Rattus norvegicus) (P62483 whole entry, looked up): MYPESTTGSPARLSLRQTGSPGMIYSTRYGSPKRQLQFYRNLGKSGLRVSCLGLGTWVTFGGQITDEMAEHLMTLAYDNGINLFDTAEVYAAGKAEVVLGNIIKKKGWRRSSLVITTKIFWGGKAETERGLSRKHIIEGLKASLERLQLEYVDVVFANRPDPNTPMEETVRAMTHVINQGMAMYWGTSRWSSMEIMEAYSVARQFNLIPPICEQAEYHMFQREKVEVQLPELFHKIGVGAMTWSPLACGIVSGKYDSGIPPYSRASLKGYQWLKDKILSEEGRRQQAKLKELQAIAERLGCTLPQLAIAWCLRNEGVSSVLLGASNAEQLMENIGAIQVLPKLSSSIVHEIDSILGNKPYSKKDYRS

[5] = target: Voltage-gated potassium channel subunit beta-2 (Rattus norvegicus) (UniProt P62483); test: enhancers of rat Kvbeta2 NADPH turnover – biochemical, NADPH fluorescence, primary screen (AID 623;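 active = NADPH fluorescence slope more negative than the mean of all samples by about 3 SD, 99.7% confidence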;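 also: fluorescence intensity change per second fitted from 20 to 320 s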); settings: Recombinant KvBeta, NADPH fluorescence decrease slope, 10 min; at 10 µM; stronger effect = lower value
[6] = target: Alpha-2C adrenergic receptor (Homo sapiens) (UniProt P18825); test: compounds altering alpha2C-coupled GIRK flux – cell-based, HEK293 alpha2C/GIRK1/2, thallium flux, primary screen (AID 624;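 active = fluorescence slope after compound addition differing from the mean of all screened samples at 99.7% confidence, in either direction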;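 also: slope of fluorescence ratio to pre-addition baseline per second over 15 to 24 s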); settings: thallium flux BTC fluorescence, at 10 µM, actives lie on both sides
Chain of Alpha-2C adrenergic receptor (Homo sapiens) (P18825 whole entry, looked up): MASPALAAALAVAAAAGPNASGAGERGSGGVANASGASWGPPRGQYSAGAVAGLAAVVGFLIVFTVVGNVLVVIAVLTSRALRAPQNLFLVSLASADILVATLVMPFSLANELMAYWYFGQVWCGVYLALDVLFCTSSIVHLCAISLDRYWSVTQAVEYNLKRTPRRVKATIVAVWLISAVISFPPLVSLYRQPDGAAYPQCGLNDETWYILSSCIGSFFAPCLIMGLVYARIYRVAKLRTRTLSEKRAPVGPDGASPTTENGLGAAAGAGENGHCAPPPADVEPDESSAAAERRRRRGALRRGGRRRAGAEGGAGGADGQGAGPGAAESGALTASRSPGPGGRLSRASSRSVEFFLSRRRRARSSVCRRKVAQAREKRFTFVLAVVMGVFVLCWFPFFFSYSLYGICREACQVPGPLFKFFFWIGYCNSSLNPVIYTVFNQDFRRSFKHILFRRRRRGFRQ

[7] = inhibitors of larval lipid processing in zebrafish, primary screen, whole organism, PED6 fluorescence, gall bladder and intestine (AID 686;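 active = a full or partial loss of lipid-probe fluorescence in the fish gall bladder, intestine or both, judged by eye; inactive = no fluorescence loss, or compound toxic to the fish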;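 also: larvae 5 to 7 days old with five fish per well; signal comes from phospholipase A2 cleavage of quenched PED6 carried via bile; overnight exposure to compound and PED6 before scoring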); settings: Zebrafish larvae PED6 lipid processing, fluorescence scoring; screened at 20 µM (by protocol)
Procedure, shortened: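 Test system – live zebrafish larvae aged 5-7 days, whole organism · Buffer or medium – E3 fish medium · Reagent – quenched phospholipase substrate PED6, 100 nM final, ingested by larvae · Doses – 20 µM single dose · Incubation – overnight compound and PED6 incubation · Technique – visual fluorescence microscopy scoring of gall bladder, gut · Read-out basis – visual per-well fluorescence inhibition score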

[8] = blockers of RIG-like receptor reporter activation – cell-based, Sendai virus stimulus, luciferase, 10K MLSCN set, TLR/RLR signaling modifier project, primary screen (AID 602276); settings: HEK293 RL24 IRF3 luciferase reporter, at 10 µM, stronger effect = higher value;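 also: firefly luciferase from ISG56 promoter only with Renilla not read in this screen; 0% = Sendai virus plus DMSO and 100% = medium plus DMSO without virus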
[9] = TLR3 IRF3 reporter activation blockers – cell-based, poly I:C stimulus, luciferase, 10K MLSCN set, primary screen (AID 602277;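 active = inhibition of the reporter signal at or above 50%; inactive = inhibition below 50%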); settings: HEK293-TLR3 RL24 IRF3 luciferase reporter, at 10 µM, stronger effect = higher value

| Structure (SMILES) | cell count [1] | inhibition [1] | inhibition of aggregation [2] | nuclei count [2] [%] | inhibition [3] | nuclei count [3] [%] | fluorescence slope [4] | NADPH fluorescence slope [5] | slope [6] | outcome [7] | inhibition [8] | inhibition [9] |
| --- | --- | --- | --- | --- | --- | --- | --- | --- | --- | --- | --- | --- |
| CCC(=O)Nc1cc(Cl)ccc1N1CCN(C(=O)CC)CC1 | 376 | 2.1% (inactive) | 16.1% (inactive) | 102 | -17.9% (inactive) | 90.8 | -0.465 (inactive) | -1.2e-05 (inactive) | 0.00532 (inactive) | inactive | 18.6% (inactive) | 16.6% (inactive) |
| COc1ccc(S(=O)(=O)NCCSCc2ccco2)cc1Cl | 362 | 4.4% (inactive) | 13% (inactive) | 94 | 13.2% (inactive) | 108 | -0.424 (inactive) | -6.4e-06 (inactive) | 0.00484 (inactive) | inactive | 20.4% (inactive) | 19.9% (inactive) |
| O=C(c1cccnc1)N1CCN(C(=O)c2ccccc2F)CC1 | 343 | 1% (inactive) | -7.4% (inactive) | 97.7 | -6% (inactive) | 114 | -0.353 (inactive) | -3.8e-05 (inactive) | 0.00512 (inactive) | inactive | -1.4% (inactive) | 99.3% (active) |
| Cc1cc(C)nc(N2CCC(C(=O)Nc3ccc(Oc4ccccc4)cc3)CC2)n1 | 706 | -15% (inactive) | -11% (inactive) | 122 | -54.3% (inactive) | 116 | -0.432 (inactive) | -5.6e-05 (inactive) | 0.00595 (inactive) | inactive | 13% (inactive) | 11% (inactive) |
| O=C(CSc1nc2ccccc2o1)N1CCN(C(=O)c2ccco2)CC1 | 595 | -11.5% (inactive) | 9.6% (inactive) | 102 | -19.5% (inactive) | 99.6 | -0.376 (inactive) | -5.7e-05 (inactive) | 0.00634 (inactive) | inactive | 3.77% (inactive) | 3.76% (inactive) |
| CCC(=O)Nc1nn(C)c2nc3c(C)cccc3cc12 | 724 | -9% (inactive) | 27.6% (inactive) | 87.7 | -53.9% (inactive) | 102 | -0.281 (inactive) | -6.4e-06 (inactive) | 0.00513 (inactive) | inactive | -2.08% (inactive) | -4.15% (inactive) |
| CCCc1cc(=O)oc2cc(C)cc(OC(=O)c3ccco3)c12 | 298 | -9% (inactive) | 14.4% (inactive) | 86 | -170% (inactive) | 108 | -0.399 (inactive) | -3.5e-05 (inactive) | 0.00456 (inactive) | inactive | -12.5% (inactive) | -18.4% (inactive) |
| CC(C)(C)NC(=O)C(Cc1ccccc1)NS(=O)(=O)c1cccc2nsnc12 (centres undefined) | 721 | -19.8% (inactive) | -37.6% (inactive) | 113 | -49.9% (inactive) | 112 | -0.413 (inactive) | 1.1e-05 (inactive) | 0.00438 (inactive) | inactive | 3.22% (inactive) | 8.45% (inactive) |
| CN(Cc1ccccc1)C(=O)c1cc(-c2ccc(Br)cc2)on1 | 318 | 2.4% (inactive) | 14.9% (inactive) | 107 | 19.7% (inactive) | 110 | -0.399 (inactive) | -3.6e-05 (inactive) | 0.00441 (inactive) | inactive | -49.5% (inactive) | -116% (inactive) |
| O=C(c1cnc2sccn2c1=O)N1CCc2ccccc2C1 | 438 | -3% (inactive) | 4.4% (inactive) | 86.1 | -376% (inactive) | 102 | -0.398 (inactive) | -5.3e-05 (inactive) | 0.00452 (inactive) | inactive | -4.13% (inactive) | 99% (active) |
| Cc1ccc(NC(=O)c2ccco2)c(NC(=O)CN2C(=O)c3ccccc3C2=O)c1 | 402 | -7.3% (inactive) | 6.5% (inactive) | 90.3 | -162% (inactive) | 155 | -0.466 (inactive) | -1.3e-05 (inactive) | 0.00456 (inactive) | inactive | 0.0738% (inactive) | -0.596% (inactive) |
| Cc1cccc(OCC(=O)Nc2ccc(N3CCCC3)cc2)c1C | 553 | -2.5% (inactive) | -18.4% (inactive) | 93.1 | -53.5% (inactive) | 83.5 | -0.37 (inactive) | -6.9e-05 (inactive) | 0.005 (inactive) | inactive | 7.46% (inactive) | 6.78% (inactive) |
| CCOc1ccccc1N1CC(O)=C(c2nc3ccccc3s2)C1=N | 348 | -0.8% (inactive) | 0.2% (inactive) | 97.7 | -69.5% (inactive) | 92 | -0.291 (inactive) | -3.9e-05 (inactive) | 0.00531 (inactive) | inactive | -19.5% (inactive) | 55.4% (active) |
| Cc1csc(NC(=O)c2ccccc2C(=O)O)n1 | 418 | 9% (inactive) | -16.7% (inactive) | 111 | -46.7% (inactive) | 116 | -0.358 (inactive) | -6.8e-05 (inactive) | 0.00549 (inactive) | inactive | 5.94% (inactive) | 3.54% (inactive) |
| Cc1ccc(NC(=O)CSc2nnc(-c3ccc(S(=O)(=O)N4CCOCC4)cc3)n2C)cc1 | 740 | -0.2% (inactive) | 0.9% (inactive) | 87 | 9.3% (inactive) | 111 | -0.384 (inactive) | -7.3e-05 (inactive) | 0.00534 (inactive) | inactive | 4.24% (inactive) | 4.26% (inactive) |
| CCCC(OC(=O)CN1C(=O)COc2ccccc21)C(=O)NC1CCCC1 (centres undefined) | 637 | 5.5% (inactive) | 1.5% (inactive) | 129 | -88% (inactive) | 106 | -0.434 (inactive) | -1.6e-05 (inactive) | 0.00522 (inactive) | inactive | 20.6% (inactive) | 23.6% (inactive) |
| Cc1cccc(NC(=O)c2ccc(S(=O)(=O)N(C)C)cc2)n1 | 290 | -5.5% (inactive) | 4.5% (inactive) | 108 | -126% (inactive) | 94.4 | -0.318 (inactive) | -2.4e-05 (inactive) | 0.00507 (inactive) | inactive | -11.6% (inactive) | -45.9% (inactive) |
| Cc1ccc2[nH]c3c(=O)n(CCCN4CCN(C)CC4)cnc3c2c1 | 478 | 1% (inactive) | -13.7% (inactive) | 105 | -36.8% (inactive) | 115 | -0.38 (inactive) | -2.9e-05 (inactive) | 0.0053 (inactive) | inactive | 1.24% (inactive) | 22.2% (inactive) |
| CC(=O)NCCC(=O)Nc1ccc(C)c(F)c1 | 417 | -4.4% (inactive) | -5.1% (inactive) | 109 | -55.7% (inactive) | 110 | -0.451 (inactive) | -1.3e-05 (inactive) | 0.00617 (inactive) | inactive | -3.46% (inactive) | -7.08% (inactive) |
| COC(=O)CSc1nnc(-c2ccc(OC)cc2OC)o1 | 609 | 6.3% (inactive) | 6.1% (inactive) | 109 | 44.6% (inactive) | 90.8 | -0.397 (inactive) | -5.2e-05 (inactive) | 0.00519 (inactive) | inactive | 13.1% (inactive) | 10.4% (inactive) |
| CNC(=O)c1ccc2nc(NC(C)=O)sc2c1 | 382 | -10.3% (inactive) | 4.1% (inactive) | 74.6 | 13.2% (inactive) | 56.8 | -0.327 (inactive) | -6.5e-05 (inactive) | 0.00564 (inactive) | inactive | -11.9% (inactive) | -21.9% (inactive) |
| CCOC(=O)c1c(N)c(C#N)nn1-c1ccccc1C(=O)OC | 516 | -3.6% (inactive) | 30.5% (inactive) | 81 | -41.6% (inactive) | 101 | -0.364 (inactive) | -4.6e-05 (inactive) | 0.00521 (inactive) | inactive | 9.81% (inactive) | 20.2% (inactive) |
| CCN(CC)S(=O)(=O)c1cccc(-c2nnc(SCCOc3ccccc3C)o2)c1 | 356 | 0.4% (inactive) | -13.5% (inactive) | 95.4 | 3.8% (inactive) | 114 | -0.458 (inactive) | -8e-05 (inactive) | 0.00732 (inactive) | inactive | 9.64% (inactive) | -24.4% (inactive) |
| O=C1c2ccccc2NC(c2cccc(F)c2)N1Cc1ccco1 (centres undefined) | 586 | -32.4% (inactive) | 10.2% (inactive) | 106 | -0.5% (inactive) | 107 | -0.308 (inactive) | -2.7e-05 (inactive) | 0.00344 (inactive) | inactive | 16.4% (inactive) | 17.8% (inactive) |
| CCCCCCn1c(CN2CCN(Cc3ccccc3)CC2)nc2c1c(=O)n(C)c(=O)n2C | 255 | -15.1% (inactive) | 9.8% (inactive) | 84.1 | 24.2% (inactive) | 64 | -0.43 (inactive) | -5.6e-05 (inactive) | 0.00491 (inactive) | inactive | 23% (inactive) | 17.3% (inactive) |
| COC(=O)c1c(NC(=O)CCc2ccc(C)o2)sc(C)c1C | 568 | 6.6% (inactive) | 7.9% (inactive) | 79.4 | -69.4% (inactive) | 91 | -0.294 (inactive) | -1.6e-05 (inactive) | 0.00498 (inactive) | inactive | 15.7% (inactive) | 31.1% (inactive) |
| COc1cccc(NC(=O)N(CCCN2CCOCC2)C(C)c2cc3cccc(OC)c3o2)c1 (centres undefined) | 863 | 5% (inactive) | -3.4% (inactive) | 106 | -93.2% (inactive) | 132 | -0.433 (inactive) | -6.3e-05 (inactive) | 0.00436 (inactive) | inactive | 16.5% (inactive) | 34.8% (inactive) |
